From ChEMBL document CHEMBL2346664, “Synthesis, characterization and in vitro anticancer evaluation of novel 1,2,4-triazolin-3-one derivatives” (2013)

Columns and labels:
Assay type in all cases: functional
[1] = system: UACC-62; experiment: Growth inhibition of human UACC62 cells assessed as growth inhibition at 10 uM after 48 hrs by sulforhodamine B assay; conditions: UACC-62, 48 h, read-out: GI
[2] = system: Malme-3M; experiment: Growth inhibition of human MALME-3M cells after 48 hrs by sulforhodamine B assay
In short: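 NCI 60-cell-line five-dose screen. Cells were plated at 5,000–40,000/well by doubling time and grown 24 h at 37 °C, 5% CO2. Time-zero plates were TCA-fixed. Drug from DMSO stock was tested at 0.01, 0.1, 1, 10 and 100 µM final for 48 h continuous exposure. Read-out was SRB at 515 nm. GI50 is the concentration giving 50% reduction in net protein increase versus untreated control.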

[3] = system: M14; experiment: Growth inhibition of human M14 cells assessed as growth inhibition at 10 uM after 48 hrs by sulforhodamine B assay; conditions: M14, 48 h, read-out: GI
[4] = system: NCI-H522; experiment: Growth inhibition of human NCI-H522 cells assessed as cell growth at 10 '-7 M after 48 hrs by sulforhodamine B assay; conditions: NCI-H522, 48 h, read-out: Activity
[5] = system: CAKI-1; experiment: Growth inhibition of human CAKI-1 cells assessed as cell growth at 10 '-4 M after 48 hrs by sulforhodamine B assay; conditions: CAKI-1, 48 h, read-out: Activity
In short: (§1)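 Percent growth at each of the five concentrations of the 48 h continuous-exposure NCI SRB screen. Drug stocks were in DMSO at 400× the top final concentration and diluted in medium with gentamicin. Growth was calculated as [(Ti-Tz)/(C-Tz)]×100 when Ti ≥ Tz, or [(Ti-Tz)/Tz]×100 when Ti < Tz. Tz plates were fixed at drug addition; untreated wells served as control. Absorbance was read at 515 nm.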

[6] = system: SNB-75; experiment: Growth inhibition of human SNB75 cells assessed as cell growth at 10 '-4 M after 48 hrs by sulforhodamine B assay; conditions: SNB-75, 48 h, read-out: Activity
[7] = system: UACC-62; experiment: Growth inhibition of human UACC62 cells assessed as cell growth at 10 '-8 M after 48 hrs by sulforhodamine B assay; conditions: UACC-62, 48 h, read-out: Activity
[8] = system: OVCAR-4; experiment: Growth inhibition of human OVCAR4 cells assessed as cell growth at 10 '-6 M after 48 hrs by sulforhodamine B assay; conditions: OVCAR-4, 48 h, read-out: Activity
[9] = system: PC-3; experiment: Growth inhibition of human PC3 cells assessed as cell growth at 10 '-4 M after 48 hrs by sulforhodamine B assay; conditions: PC-3, 48 h, read-out: Activity
[10] = system: SF-539; experiment: Growth inhibition of human SF539 cells assessed as cell growth at 10 '-7 M after 48 hrs by sulforhodamine B assay; conditions: SF-539, 48 h, read-out: Activity
[11] = Growth inhibition of human Hs 578T cells assessed as cell growth at 10 '-8 M after 48 hrs by sulforhodamine B assay; conditions: read-out: Activity
[12] = system: M14; experiment: Growth inhibition of human M14 cells assessed as cell growth at 10 '-6 M after 48 hrs by sulforhodamine B assay; conditions: M14, 48 h, read-out: Activity
[13] = system: SN12C; experiment: Growth inhibition of human SN12C cells assessed as cell growth at 10 '-8 M after 48 hrs by sulforhodamine B assay; conditions: read-out: Activity
[14] = system: SNB-75; experiment: Growth inhibition of human SNB75 cells assessed as growth inhibition at 10 uM after 48 hrs by sulforhodamine B assay; conditions: SNB-75, 48 h, read-out: GI
[15] = system: HCT-116; experiment: Growth inhibition of human HCT116 cells assessed as cell growth at 10 '-5 M after 48 hrs by sulforhodamine B assay; conditions: HCT-116, 48 h, read-out: Activity
[16] = system: A549; experiment: Growth inhibition of human A549 cells assessed as cell growth at 10 '-4 M after 48 hrs by sulforhodamine B assay; conditions: A549, 48 h, read-out: Activity; in short: as §1
[17] = system: HCT-116; experiment: Growth inhibition of human HCT116 cells assessed as cell growth at 10 '-4 M after 48 hrs by sulforhodamine B assay; conditions: HCT-116, 48 h, read-out: Activity
[18] = system: COLO 205; experiment: Growth inhibition of human COLO205 cells assessed as cell growth at 10 '-6 M after 48 hrs by sulforhodamine B assay; conditions: COLO 205, 48 h, read-out: Activity
In short: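 In the same five-dose SRB screen (48 h, 37 °C, 5% CO2), percentage growth was computed at each concentration from time-zero (Tz), control (C) and treated (Ti) absorbances. The formula was [(Ti−Tz)/(C−Tz)]×100 when Ti ≥ Tz, or [(Ti−Tz)/Tz]×100 when Ti < Tz.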

[19] = Growth inhibition of human Hs 578T cells assessed as cell growth at 10 '-4 M after 48 hrs by sulforhodamine B assay; conditions: read-out: Activity
[20] = system: HT-29; experiment: Growth inhibition of human HT-29 cells assessed as cell growth at 10 '-8 M after 48 hrs by sulforhodamine B assay; conditions: HT-29, 48 h, read-out: Activity
[21] = system: IGROV-1; experiment: Growth inhibition of human IGROV1 cells assessed as cell growth at 10 uM after 48 hrs by sulforhodamine B assay; conditions: IGROV-1, 48 h, read-out: Activity
[22] = system: OVCAR-5; experiment: Growth inhibition of human OVCAR5 cells after 48 hrs by sulforhodamine B assay; conditions: OVCAR-5, 48 h
[23] = system: OVCAR-4; experiment: Growth inhibition of human OVCAR4 cells assessed as cell growth at 10 '-5 M after 48 hrs by sulforhodamine B assay; conditions: OVCAR-4, 48 h, read-out: Activity
[24] = system: SF-268; experiment: Growth inhibition of human SF268 cells assessed as cell growth at 10 '-7 M after 48 hrs by sulforhodamine B assay; conditions: SF-268, 48 h, read-out: Activity
[25] = system: K562; experiment: Growth inhibition of human K562 cells assessed as cell growth at 10 '-7 M after 48 hrs by sulforhodamine B assay; conditions: K562, 48 h, read-out: Activity
[26] = system: 786-0; experiment: Growth inhibition of human 786-0 cells assessed as cell growth at 10 '-7 M after 48 hrs by sulforhodamine B assay; conditions: 786-0, 48 h, read-out: Activity; in short: as §1
[27] = system: OVCAR-3; experiment: Growth inhibition of human OVCAR3 cells assessed as cell growth at 10 '-5 M after 48 hrs by sulforhodamine B assay; conditions: OVCAR-3, 48 h, read-out: Activity
[28] = read-out: LD50 (the source's name)

Work on Cc1cc(=O)oc2cc(OCCn3c(C)nn(-c4ccc(Cl)cc4)c3=O)ccc12 yielded an inhibition of growth at 10 µM [1] of 56.7%, a GI50 [2] of 3850 nM and a TGI [2] of over 1000 nM. The CC50 [2, 28] was over 1000 nM, the inhibition of growth at 10 µM [3] was 85.3% and the growth at 0.1 µM [4] was 96%. It also gave a growth at 100 µM [5] of 52%, a growth at 100 µM [6] of -25% and a growth at 0.01 µM [7] of 97%. For the same compound, the growth at 1 µM [8] was 88%, the growth at 100 µM [9] was 34% and the growth at 0.1 µM [10] was 103%. For the same compound, the growth at 0.01 µM [11] was 88%, the growth at 1 µM [12] was 67% and the growth at 0.01 µM [13] was 94%. For the same compound, the inhibition of growth at 10 µM [14] was 79.6%, the growth at 10 µM [15] was 21% and the growth at 100 µM [16] was 27%. The growth at 100 µM [17] was 23%, the growth at 1 µM [18] was 89% and the growth at 100 µM [19] was 7%. The growth at 0.01 µM [20] was 104%, the growth at 10 µM [21] was 59.7% and the GI50 [22] was 2190 nM. For the same compound, the TGI [22] was over 1000 nM, the CC50 [22, 28] was over 1000 nM and the growth at 10 µM [23] was -1%. For the same compound, the growth at 0.1 µM [24] was 99%, the growth at 0.1 µM [25] was 106% and the growth at 0.1 µM [26] was 104%. It also gave a growth at 10 µM [27] of 7%.
